In ChEMBL document CHEMBL4359864, “The synthesis and in vitro biological evaluation of novel fluorinated tetrahydrobenzo[j]phenanthridine-7,12-diones against Mycobacterium tuberculosis” (Eur J Med Chem, 2019):
In brackets after ≈: the same amount, converted by molar mass.

Key:
Escherichia coli = assay: Antibacterial activity against Escherichia coli ATCC 8739 incubated for 24 hrs by resazurin dye based fluorimetric assay; format: functional, organism-based; details: ATCC 8739, ATCC 8739, 24 h
In short: (§1)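 Resazurin microtiter assay: compounds from 10 mM DMSO stock, twofold serial dilutions from 64 µM final in growth medium, in triplicate. Inoculum from frozen glycerol stocks. Exposure 24 h, or 7 days for Mtb H37Ra (7H9 + 0.5% glycerol + 10% OADC). Then 0.01% resazurin was added and plates were incubated at 37°C until pink. Fluorescence read at ex 550/em 590 nm; mean of triplicates.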

Pseudomonas aeruginosa = assay: Antibacterial activity against Pseudomonas aeruginosa ATCC 9027 incubated for 24 hrs by resazurin dye based fluorimetric assay; format: functional, organism-based; details: ATCC 9027, 24 h; in short: as §1
[1] = Antimycobacterial activity against Mycobacterium avium subsp. avium ATCC 25291 by resazurin dye based fluorimetric assay; format: functional
In short: (§2)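 Resazurin microtiter method as for the bacterial panel. Mycobacteria grown in 7H9 with 10% OADC and 0.5% glycerol; for BCG, 0.05% Tween 80 replaced the glycerol. Cultures were sonicated and needle-passed to single cells. Incubation at 37°C, or 32°C for M. marinum. Fluorescence read at ex 550/em 590 nm; mean of triplicates.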

Staphylococcus aureus = assay: Antibacterial activity against Staphylococcus aureus ATCC 6538 incubated for 24 hrs by resazurin dye based fluorimetric assay; format: functional, organism-based; details: ATCC 6538, 24 h; in short: as §1
UGT [2] = target: T1, UGT (Homo sapiens, UniProt O60656+O75310+O75795+P06133+P0DTE4+P0DTE5+P16662+P19224+P22309+P22310+P35503+P35504+P36537+P54855+Q6UWM9+Q9BY64+Q9HAW7+Q9HAW8+Q9HAW9); assay: Microsomal stability in human liver microsomes assessed as UGT-mediated metabolism by measuring compound remaining at 5 uM and measured for 30 mins in presence of UDPGA by UPLC-MS/MS analysis (reference value: 100%); format: ADME; details: read-out: Stability
In short: (§3)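 Compound at 5 µM with 0.5 mg/mL liver microsomes in PBS. Phase I was started with 1 mM NADPH; phase II used 2 mM UDPGA. Diclofenac served as reference. Samples taken at 0, 15, 30 and 60 min were quenched in ice-cold acetonitrile, centrifuged at 4°C and analysed by LC-MS. Mean of at least two replicates ± SD.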

Klebsiella pneumoniae = assay: Antibacterial activity against Klebsiella pneumoniae ATCC 13883 incubated for 24 hrs by resazurin dye based fluorimetric assay; format: functional, organism-based; details: ATCC 13883, 24 h; in short: as §1
[3] = Cytotoxicity against mouse J774A.1 cells assessed as reduction in cell viability incubated for 24 hrs by neutral red uptake assay; format: cell-based, J774.A1
In short: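 J774A.1 cells in DMEM + 10% iFCS, 37°C, 5% CO2, seeded at 40.000 cells/well and left overnight. Twofold dilutions from 128 µM final; 24 h exposure. Neutral red uptake for 3 h, dye extracted with 1:1 ethanol/acetic acid, OD read at 530 nm (reference 620 nm). CC50 = 50% reduction in uptake; mean of triplicates.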

UGT [4] = assay: Microsomal stability in mouse liver microsomes assessed as UGT-mediated metabolism by measuring compound remaining at 5 uM and measured for 30 mins in presence of UDPGA by UPLC-MS/MS analysis (reference value: 100%); format: ADME; details: read-out: Stability; in short: as §3
CYP450 [5] = assay: Microsomal stability in mouse liver microsomes assessed as CYP450-mediated metabolism by measuring compound remaining at 5 uM and measured for 15 mins in presence of NADPH by UPLC-MS/MS analysis (reference value: 100%); format: ADME; details: read-out: Stability; in short: as §3
CYP450 [6] = target: T2, CYP450 (Homo sapiens, UniProt P04798+P05177+P05181+P08684+P10632+P10635+P11509+P11712+P13584+P20813+P20815+P20853+P24462+P24903+P33260+P33261+P51589+P78329+P98187+Q02928+Q08477+Q16678+Q16696+Q5TCH4+Q6VVX0+Q7Z449+Q8TAV3+Q96SQ9+Q9HB55); assay: Microsomal stability in human liver microsomes assessed as CYP450-mediated metabolism by measuring compound remaining at 5 uM and measured for 30 mins in presence of NADPH by UPLC-MS/MS analysis (reference value: 100%); format: ADME; details: read-out: Stability; in short: as §3
UGT [7] = target: T1, UGT; assay: Microsomal stability in human liver microsomes assessed as UGT-mediated metabolism by measuring compound remaining at 5 uM and measured for 60 mins in presence of UDPGA by UPLC-MS/MS analysis (reference value: 100%); format: ADME; details: read-out: Stability; in short: as §3
[8] = system: Mycobacterium tuberculosis; assay: Antimycobacterial activity against Mycobacterium tuberculosis H37Ra lux incubated for 7 days by luminometric assay; format: functional, organism-based; details: 168 h
In short: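 Twofold serial dilutions in 7H9/OADC/glycerol, in triplicate, inoculated with a suspension of 10.000 RLU per mL. After 7 days, n-decanal (1% v/v in ethanol) was added and luminescence read. IC50 and MIC (90% growth reduction) were derived from the mean of triplicates.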

Enterococcus faecium = assay: Antibacterial activity against Enterococcus faecium ATCC 19434 incubated for 24 hrs by resazurin dye based fluorimetric assay; format: functional, organism-based; details: ATCC 19434, 24 h; in short: as §1
Streptococcus pneumoniae = assay: Antibacterial activity against Streptococcus pneumoniae ATCC BAA-334 incubated for 24 hrs by resazurin dye based fluorimetric assay; format: functional, organism-based; details: ATCC BAA-334, 24 h; in short: as §1
[9] = system: Mycobacterium tuberculosis; assay: Antibacterial activity against Mycobacterium tuberculosis H37Ra ATCC 25177 incubated for 7 days by resazurin dye based fluorimetric assay; format: functional, organism-based; details: H37Ra ATCC 25177, 168 h; in short: as §1
CYP450 [10] = assay: Microsomal stability in mouse liver microsomes assessed as CYP450-mediated metabolism by measuring compound remaining at 5 uM and measured for 30 mins in presence of NADPH by UPLC-MS/MS analysis (reference value: 100%); format: ADME; details: read-out: Stability; in short: as §3
CYP450 [11] = target: T2, CYP450; assay: Microsomal stability in human liver microsomes assessed as CYP450-mediated metabolism by measuring compound remaining at 5 uM and measured for 60 mins in presence of NADPH by UPLC-MS/MS analysis (reference value: 100%); format: ADME; details: read-out: Stability; in short: as §3
UGT [12] = target: T1, UGT; assay: Microsomal stability in human liver microsomes assessed as UGT-mediated metabolism by measuring compound remaining at 5 uM and measured for 15 mins in presence of UDPGA by UPLC-MS/MS analysis (reference value: 100%); format: ADME; details: read-out: Stability; in short: as §3
[13] = Selectivity index, ratio of […] for cytotoxicity against mouse J774A.1 cells; format: toxicity, cell-based; details: read-out: Selectivity Index
UGT [14] = assay: Microsomal stability in mouse liver microsomes assessed as UGT-mediated metabolism by measuring compound remaining at 5 uM and measured for 60 mins in presence of UDPGA by UPLC-MS/MS analysis (reference value: 100%); format: ADME; details: read-out: Stability; in short: as §3
UGT [15] = assay: Microsomal stability in mouse liver microsomes assessed as UGT-mediated metabolism by measuring compound remaining at 5 uM and measured for 15 mins in presence of UDPGA by UPLC-MS/MS analysis (reference value: 100%); format: ADME; details: read-out: Stability; in short: as §3
CYP450 [16] = assay: Microsomal stability in mouse liver microsomes assessed as CYP450-mediated metabolism by measuring compound remaining at 5 uM and measured for 60 mins in presence of NADPH by UPLC-MS/MS analysis (reference value: 100%); format: ADME; details: read-out: Stability; in short: as §3
CYP450 [17] = target: T2, CYP450; assay: Microsomal stability in human liver microsomes assessed as CYP450-mediated metabolism by measuring compound remaining at 5 uM and measured for 15 mins in presence of NADPH by UPLC-MS/MS analysis (reference value: 100%); format: ADME; details: read-out: Stability; in short: as §3
Mycobacterium marinum = assay: Antimycobacterial activity against Mycobacterium marinum NCTC 2275 by resazurin dye based fluorimetric assay; format: functional, organism-based; in short: as §2

## CCn1cc(C(=O)O)c(=O)c2cc(F)c(N3CCNCC3)cc21 [NORFLOXACIN]
Escherichia coli
  IC50: > 0.25 µM
Pseudomonas aeruginosa
  IC50: > 0.5 µM

## O=C1C2=C(C(=O)c3c1cnc1cc(F)ccc31)C1CCC2C1 (stereo not drawn)
[1]
  IC50: 0.43 µM
Staphylococcus aureus
  IC50: > 64 µM
UGT [2]
  remaining at 0.5 h, 5 µM: 76%
Klebsiella pneumoniae
  IC50: > 64 µM
Escherichia coli
  IC50: > 64 µM
[3]
  CC50 at 24 h: 35.2 µM
UGT [4]
  remaining at 0.5 h, 5 µM: 88%
CYP450 [5]
  remaining at 0.25 h, 5 µM: 100%
CYP450 [6]
  remaining at 0.5 h, 5 µM: 100%
UGT [7]
  remaining at 1 h, 5 µM: 60%
[8]
  IC50: 1.8 µM
  MIC90: 10.2 µM (≈ 3 µg/mL)
Enterococcus faecium
  IC50: > 64 µM
Streptococcus pneumoniae
  IC50: 32 to 64 µM
[9]
  IC50: 1 to 2 µM
CYP450 [10]
  remaining at 0.5 h, 5 µM: 100%
CYP450 [11]
  remaining at 1 h, 5 µM: 100%
UGT [12]
  remaining at 0.25 h, 5 µM: 79%
[13]
  selectivity ratio: 3.44
UGT [14]
  remaining at 1 h, 5 µM: 73%
UGT [15]
  remaining at 0.25 h, 5 µM: 89%
CYP450 [16]
  remaining at 1 h, 5 µM: 100%
Pseudomonas aeruginosa
  IC50: > 64 µM
CYP450 [17]
  remaining at 0.25 h, 5 µM: 100%
Mycobacterium marinum
  IC50: 3.22 µM

## CN[C@H](CC(C)C)C(=O)N[C@H]1C(=O)N[C@@H](CC(N)=O)C(=O)N[C@H]2C(=O)N[C@H]3C(=O)N[C@H](C(=O)N[C@H](C(=O)O)c4cc(O)cc(O)c4-c4cc3ccc4O)[C@H](O)c3ccc(c(Cl)c3)Oc3cc2cc(c3O[C@@H]2O[C@H](CO)[C@@H](O)[C@H](O)[C@H]2O[C@H]2C[C@](C)(N)[C@H](O)[C@H](C)O2)Oc2ccc(cc2Cl)[C@H]1O [VANCOMYCIN]
Enterococcus faecium
  IC50: > 0.5 µM

## O=C1C2=C(C(=O)c3c1cnc1ccc(F)cc31)C1CCC2C1 (stereo not drawn)
[1]
  IC50: 0.24 µM
Staphylococcus aureus
  IC50: > 64 µM
UGT [2]
  remaining at 0.5 h, 5 µM: 79%
Klebsiella pneumoniae
  IC50: > 64 µM
Escherichia coli
  IC50: > 64 µM
[3]
  CC50 at 24 h: > 128 µM
UGT [4]
  remaining at 0.5 h, 5 µM: 92%
CYP450 [5]
  remaining at 0.25 h, 5 µM: 100%
CYP450 [6]
  remaining at 0.5 h, 5 µM: 100%
UGT [7]
  remaining at 1 h, 5 µM: 64%
[8]
  IC50: 6.93 µM
  MIC90: 57.3 µM (≈ 16.8 µg/mL)
Enterococcus faecium
  IC50: > 64 µM
Streptococcus pneumoniae
  IC50: 32 to 64 µM
[9]
  IC50: 4 to 8 µM
CYP450 [10]
  remaining at 0.5 h, 5 µM: 100%
CYP450 [11]
  remaining at 1 h, 5 µM: 100%
UGT [12]
  remaining at 0.25 h, 5 µM: 92%
UGT [14]
  remaining at 1 h, 5 µM: 72%
UGT [15]
  remaining at 0.25 h, 5 µM: 96%
CYP450 [16]
  remaining at 1 h, 5 µM: 100%
Pseudomonas aeruginosa
  IC50: > 64 µM
CYP450 [17]
  remaining at 0.25 h, 5 µM: 100%
Mycobacterium marinum
  IC50: 5.04 µM

## CC/C(=C(\c1ccccc1)c1ccc(OCCN(C)C)cc1)c1ccccc1 [TAMOXIFEN]
[3]
  CC50 at 24 h: 11.1 µM

## O=C1C2=C(C(=O)c3c1cnc1ccc(C(F)(F)F)cc31)C1CCC2C1 (stereo not drawn)
[1]
  IC50: 8.51 µM
Staphylococcus aureus
  IC50: > 64 µM
UGT [2]
  remaining at 0.5 h, 5 µM: 74%
Klebsiella pneumoniae
  IC50: > 64 µM
Escherichia coli
  IC50: > 64 µM
[3]
  CC50 at 24 h: 108 µM
UGT [4]
  remaining at 0.5 h, 5 µM: 81%
CYP450 [5]
  remaining at 0.25 h, 5 µM: 100%
CYP450 [6]
  remaining at 0.5 h, 5 µM: 100%
UGT [7]
  remaining at 1 h, 5 µM: 69%
[8]
  IC50: 2.51 µM
  MIC90: 9.23 µM (≈ 3.17 µg/mL)
Enterococcus faecium
  IC50: > 64 µM
Streptococcus pneumoniae
  IC50: > 64 µM
[9]
  IC50: 2 to 4 µM
CYP450 [10]
  remaining at 0.5 h, 5 µM: 100%
CYP450 [11]
  remaining at 1 h, 5 µM: 100%
UGT [12]
  remaining at 0.25 h, 5 µM: 100%
[13]
  selectivity ratio: 11.8
UGT [14]
  remaining at 1 h, 5 µM: 78%
UGT [15]
  remaining at 0.25 h, 5 µM: 87%
CYP450 [16]
  remaining at 1 h, 5 µM: 100%
Pseudomonas aeruginosa
  IC50: > 64 µM
CYP450 [17]
  remaining at 0.25 h, 5 µM: 100%
Mycobacterium marinum
  IC50: 45.5 µM
